In brackets after ≈: the same amount, converted by molar mass. Activity calls are given as the source filed them.
Tests used:
Pseudomonas aeruginosa [1] = test: Antibacterial activity against Pseudomonas aeruginosa PAO1 after 20 hrs in the presence of Pa-beta-N and magnesium ions by broth microdilution method; type: functional; settings: PAO1, 20 h
How it was run: (§1)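 Broth microdilution in Tryptic Soy Broth, done in triplicate. Growth was read as OD600 after 20 h. MIC is the lowest drug concentration giving OD600 below 0.1.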

Pseudomonas aeruginosa [2] = test: Antibacterial activity against Pseudomonas aeruginosa PAO1 after 20 hrs by broth microdilution method; type: functional; settings: PAO1, 20 h; how it was run: as §1
Klebsiella pneumoniae [3] = test: Antibacterial activity against Klebsiella pneumoniae M6 after 20 hrs by broth microdilution method; type: functional; settings: M6, 20 h; how it was run: as §1
Pseudomonas aeruginosa [4] = test: Antibacterial activity against Pseudomonas aeruginosa NCTC 13437 after 20 hrs by broth microdilution method; type: functional; settings: NCTC 13437, 20 h; how it was run: as §1
Acinetobacter baumannii [5] = test: Ratio of MIC for Acinetobacter baumannii AYE in absence of PMBN to MIC for Acinetobacter baumannii AYE in presence of PMBN; type: functional
How it was run: (§2)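 Fold change: MIC without divided by MIC with 30 μg/mL PMBN. Both MICs were by TSB broth microdilution, with an OD600 <0.1 cutoff at 20 h.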

Staphylococcus aureus [6] = test: Antibacterial activity against methicillin-resistant Staphylococcus aureus EMRSA-15 after 20 hrs by broth microdilution method; type: functional; settings: EMRSA-15, 20 h
How it was run: (§3)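 Broth microdilution in Tryptic Soy Broth; growth read as OD600 after 20 h. MIC taken as the lowest drug concentration giving OD600 below 0.1. Run in triplicate.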

Acinetobacter baumannii [7] = test: Antibacterial activity against Acinetobacter baumannii AYE after 20 hrs by broth microdilution method; type: functional; how it was run: as §1
Pseudomonas aeruginosa [8] = test: Ratio of MIC for Pseudomonas aeruginosa PAO1 in absence of PMBN to MIC for Pseudomonas aeruginosa PAO1 in presence of PMBN; type: functional; how it was run: as §2
[9] = Stabilization of FAM/TAMRA-labeled AT-rich DNA duplex (unknown origin) assessed as change in melting temperature at 5 uM by FRET-based assay
How it was run: (§4)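 FRET melting of a FAM/TAMRA-labelled AT-rich oligonucleotide, 400 nM working solution in 50 mM potassium, 50 mM cacodylate, pH 7.4. DNA was annealed at 85 °C for 6 min, then held at 25 °C for 5 h, and mixed 1:1 with sample. Fluorescence was read every 0.5 °C from 30 to 100 °C, with a 30 s hold per step. ΔTm is measured against the blank, in triplicate.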

Klebsiella pneumoniae [10] = test: Antibacterial activity against Klebsiella pneumoniae NCTC 13368 after 20 hrs in the presence of Pa-beta-N and magnesium ions by broth microdilution method; type: functional; settings: NCTC 13368, 20 h; how it was run: as §1
Klebsiella pneumoniae [11] = test: Ratio of MIC for Klebsiella pneumoniae M6 in absence of PMBN to MIC for Klebsiella pneumoniae M6 in presence of PMBN; type: functional; how it was run: as §2
Enterococcus faecium = test: Antibacterial activity against vancomycin-resistant Enterococcus faecium NCTC 12204 after 20 hrs by broth microdilution method; type: functional; settings: NCTC 12204, 20 h; how it was run: as §3
Acinetobacter baumannii [12] = test: Antibacterial activity against Acinetobacter baumannii ATCC 17978 after 20 hrs by broth microdilution method; type: functional; settings: ATCC 17978, 20 h; how it was run: as §1
Klebsiella pneumoniae [13] = test: Antibacterial activity against Klebsiella pneumoniae NCTC 13368 after 20 hrs in the presence of PMBN by broth microdilution method; type: functional; settings: NCTC 13368, 20 h; how it was run: as §1
Klebsiella pneumoniae [14] = test: Antibacterial activity against Klebsiella pneumoniae NCTC 13368 after 20 hrs by broth microdilution method; type: functional; settings: NCTC 13368, 20 h; how it was run: as §1
[15] = Cytotoxicity against human HeLa cells assessed as cell viability at 25 uM after 24 hrs by MTT assay; type: cell-based; settings: read-out: Activity
How it was run: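 HeLa cells, 10000 per well, were grown at 37 °C in 5% CO2 and allowed to settle for 24 h. Compound was then added in triplicate for 24 h of continuous exposure. Viability was read by MTT colorimetry, with absorbance at 570 nm.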

Staphylococcus aureus [16] = test: Antibacterial activity against methicillin-resistant Staphylococcus aureus MRSA252 after 20 hrs by broth microdilution method; type: functional; settings: MRSA252, 20 h; how it was run: as §3
Acinetobacter baumannii [17] = test: Antibacterial activity against Acinetobacter baumannii AYE after 20 hrs in the presence of Pa-beta-N and magnesium ions by broth microdilution method; type: functional; how it was run: as §1
Acinetobacter baumannii [18] = test: Antibacterial activity against Acinetobacter baumannii ATCC 17978 after 20 hrs in the presence of PMBN by broth microdilution method; type: functional; settings: ATCC 17978, 20 h; how it was run: as §1
Klebsiella pneumoniae [19] = test: Ratio of MIC for Klebsiella pneumoniae NCTC 13368 in absence of PMBN to MIC for Klebsiella pneumoniae NCTC 13368 in presence of PMBN; type: functional; how it was run: as §2
Pseudomonas aeruginosa [20] = test: Ratio of MIC for Pseudomonas aeruginosa NCTC 13437 in absence of PMBN to MIC for Pseudomonas aeruginosa NCTC 13437 in presence of PMBN; type: functional; how it was run: as §2
Enterococcus faecalis [21] = test: Bactericidal activity against vancomycin-resistant Enterococcus faecalis NCTC 12201 at 4 times MIC after 10 hrs by Miles Misra dilution method; type: functional
[22] = Stabilization of FAM/TAMRA-labeled AT-rich DNA duplex (unknown origin) assessed as change in melting temperature at 1 uM by FRET-based assay; how it was run: as §4
Enterococcus faecalis [23] = test: Antibacterial activity against vancomycin-resistant Enterococcus faecalis NCTC 12201 after 20 hrs by broth microdilution method; type: functional; settings: NCTC 12201, 20 h; how it was run: as §3
Acinetobacter baumannii [24] = test: Ratio of MIC for Acinetobacter baumannii ATCC 17978 in absence of Pa-beta-N to MIC for Acinetobacter baumannii ATCC 17978 in presence of Pa-beta-N; type: functional
How it was run: (§5)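 Both MICs were by TSB broth microdilution, with an OD600 <0.1 cutoff at 20 h.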

Pseudomonas aeruginosa [25] = test: Antibacterial activity against Pseudomonas aeruginosa NCTC 13437 after 20 hrs in the presence of Pa-beta-N and magnesium ions by broth microdilution method; type: functional; settings: NCTC 13437, 20 h; how it was run: as §1
Enterococcus faecalis [26] = test: Bactericidal activity against vancomycin-resistant Enterococcus faecalis NCTC 12201 assessed as time required to kill bacteria by >6 log10CFU/ml at 4 times MIC by Miles Misra dilution method; type: functional
How it was run: (§6)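 Flasks of TSB inoculated at ~10^6 cfu/mL, compound added at 4 × MIC, shaken at 200 rpm and 37 °C. Samples taken at 1, 2, 4, 6 and 24 h and plated by Miles Misra dilution for CFU/mL. Bactericidal means a loss of >3 log CFU/mL. Three independent repeats, error bars SD.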

Acinetobacter baumannii [27] = test: Ratio of MIC for Acinetobacter baumannii AYE in absence of Pa-beta-N to MIC for Acinetobacter baumannii AYE in presence of Pa-beta-N; type: functional; how it was run: as §5
Klebsiella pneumoniae [28] = test: Antibacterial activity against Klebsiella pneumoniae M6 after 20 hrs in the presence of PMBN by broth microdilution method; type: functional; settings: M6, 20 h; how it was run: as §1
Enterococcus faecalis [29] = test: Antibacterial activity against vancomycin-sensitive Enterococcus faecalis NCTC 775 after 20 hrs by broth microdilution method; type: functional; settings: NCTC 775, 20 h; how it was run: as §1
Klebsiella pneumoniae [30] = test: Ratio of MIC for Klebsiella pneumoniae M6 in absence of Pa-beta-N to MIC for Klebsiella pneumoniae M6 in presence of Pa-beta-N; type: functional; how it was run: as §5
Acinetobacter baumannii [31] = test: Ratio of MIC for Acinetobacter baumannii ATCC 17978 in absence of PMBN to MIC for Acinetobacter baumannii ATCC 17978 in presence of PMBN; type: functional; how it was run: as §2
Staphylococcus aureus [32] = test: Bactericidal activity against methicillin-resistant Staphylococcus aureus EMRSA-15 at 4 times MIC after 10 hrs by Miles Misra dilution method; type: functional
Acinetobacter baumannii [33] = test: Antibacterial activity against Acinetobacter baumannii AYE after 20 hrs in the presence of PMBN by broth microdilution method; type: functional; how it was run: as §1
Pseudomonas aeruginosa [34] = test: Ratio of MIC for Pseudomonas aeruginosa NCTC 13437 in absence of Pa-beta-N to MIC for Pseudomonas aeruginosa NCTC 13437 in presence of Pa-beta-N; type: functional; how it was run: as §5
Pseudomonas aeruginosa [35] = test: Antibacterial activity against Pseudomonas aeruginosa NCTC 13437 after 20 hrs in the presence of PMBN by broth microdilution method; type: functional; settings: NCTC 13437, 20 h; how it was run: as §1
Staphylococcus aureus [36] = test: Bactericidal activity against methicillin-resistant Staphylococcus aureus EMRSA-15 assessed as time required to kill bacteria by >6 log10CFU/ml at 4 times MIC by Miles Misra dilution method; type: functional; how it was run: as §6
Klebsiella pneumoniae [37] = test: Ratio of MIC for Klebsiella pneumoniae NCTC 13368 in absence of Pa-beta-N to MIC for Klebsiella pneumoniae NCTC 13368 in presence of Pa-beta-N; type: functional; how it was run: as §5
Pseudomonas aeruginosa [38] = test: Antibacterial activity against Pseudomonas aeruginosa PAO1 after 20 hrs in the presence of PMBN by broth microdilution method; type: functional; settings: PAO1, 20 h; how it was run: as §1
Klebsiella pneumoniae [39] = test: Antibacterial activity against Klebsiella pneumoniae M6 after 20 hrs in the presence of Pa-beta-N and magnesium ions by broth microdilution method; type: functional; settings: M6, 20 h; how it was run: as §1
Staphylococcus aureus [40] = test: Antibacterial activity against methicillin-sensitive Staphylococcus aureus ATCC 9144 after 20 hrs by broth microdilution method; type: functional; settings: ATCC 9144, 20 h; how it was run: as §1
Acinetobacter baumannii [41] = test: Antibacterial activity against Acinetobacter baumannii ATCC 17978 after 20 hrs in the presence of Pa-beta-N and magnesium ions by broth microdilution method; type: functional; settings: ATCC 17978, 20 h; how it was run: as §1

Cc1nc2ccc(C(=O)Nc3cccc(-c4ccc(-n5c(C)nc6cc(C(=O)NCCCCN(C)C)ccc65)nc4)c3)cc2[nH]1
MIC (Pseudomonas aeruginosa [1]): > 32 µg/mL | MIC (Pseudomonas aeruginosa [2]): > 32 µg/mL | MIC (Klebsiella pneumoniae [3]): > 32 µg/mL | MIC (Pseudomonas aeruginosa [4]): > 32 µg/mL | Ratio (Acinetobacter baumannii [5]): 2 | MIC (Staphylococcus aureus [6]): 1 µg/mL (≈ 1.66 µM) | MIC (Acinetobacter baumannii [7]): > 32 µg/mL | Ratio (Pseudomonas aeruginosa [8]): >16 | deltaTm [9]: 0.6 °C | MIC (Klebsiella pneumoniae [10]): 32 µg/mL | Ratio (Klebsiella pneumoniae [11]): 4 | MIC (Enterococcus faecium): ≤ 0.125 µg/mL | MIC (Acinetobacter baumannii [12]): > 32 µg/mL | MIC (Klebsiella pneumoniae [13]): 32 µg/mL | MIC (Klebsiella pneumoniae [14]): > 32 µg/mL | viability at 24 h, 25 µM [15]: > 98% | MIC (Staphylococcus aureus [16]): 2 µg/mL (≈ 3.33 µM) | MIC (Acinetobacter baumannii [17]): 16 µg/mL | MIC (Acinetobacter baumannii [18]): 8 µg/mL | Ratio (Klebsiella pneumoniae [19]): 4 | Ratio (Pseudomonas aeruginosa [20]): >16 | Activity (Enterococcus faecalis [21]): inactive | deltaTm [22]: 0.3 °C | MIC (Enterococcus faecalis [23]): 0.25 µg/mL (≈ 0.416 µM) | Ratio (Acinetobacter baumannii [24]): 2 - 4 | MIC (Pseudomonas aeruginosa [25]): > 32 µg/mL | Time (Enterococcus faecalis [26]): 2 h | Ratio (Acinetobacter baumannii [27]): 2 - 4 | MIC (Klebsiella pneumoniae [28]): 16 µg/mL | MIC (Enterococcus faecalis [29]): 0.5 µg/mL (≈ 0.832 µM) | Ratio (Klebsiella pneumoniae [30]): >=4 | Ratio (Acinetobacter baumannii [31]): 2 | Activity (Staphylococcus aureus [32]): inactive | MIC (Acinetobacter baumannii [33]): 8 µg/mL | Ratio (Pseudomonas aeruginosa [34]): 2 - 4 | MIC (Pseudomonas aeruginosa [35]): 16 µg/mL | Time (Staphylococcus aureus [36]): 2 h | Ratio (Klebsiella pneumoniae [37]): 2 - 4 | MIC (Pseudomonas aeruginosa [38]): 16 µg/mL | MIC (Klebsiella pneumoniae [39]): 16 µg/mL | MIC (Staphylococcus aureus [40]): 0.5 µg/mL (≈ 0.832 µM) | MIC (Acinetobacter baumannii [41]): 8 µg/mL

Reference: ChEMBL document CHEMBL4011643, “Triaryl Benzimidazoles as a New Class of Antibacterial Agents against Resistant Pathogenic Microorganisms” (J Med Chem, 2017)
